An excerpt weighted towards active compounds, which were near 3.1% of everything screened.
HSF1 activator = increases HSF-1 driven luciferase reporter signal. activation, % at 9 µM. NIH3T3-HGL HSF-1 luciferase reporter, MG132, 8 h; 100% = twice DMSO control signal. AID 504408. 300,000 compounds, 1.7% hits;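 active means mean replicate activation of at least 50% with a set share of replicates each reaching 50%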;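 further: 0% = median of the neutral control wells and 100% = twice that signal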
Tb hexokinase = T. brucei hexokinase 1 inhibition; recombinant TbHK1, G6PDH-coupled NADH A340; inhibition, % at 10 µM; 220,000 compounds, 0.11% hits;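 active means inhibition of 50% or more in the single-dose primary screen; inactive means inhibition below 50%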
HKDC1 inhibitor = inhibitors of human hexokinase HKDC1 | AID 493160 | 340,000 compounds, 0.16% hits | recombinant HKDC1, G6PDH/diaphorase resazurin coupled fluorescence | Q2TB90 | inhibition, % at 20 µM;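 active means inhibition above about 35% when tested at 20 µM, limit read from the data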;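 further: plate controls were DMSO wells with enzyme for no effect and DMSO wells lacking enzyme for full effect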
Target sequence (Q2TB90 whole entry, looked up): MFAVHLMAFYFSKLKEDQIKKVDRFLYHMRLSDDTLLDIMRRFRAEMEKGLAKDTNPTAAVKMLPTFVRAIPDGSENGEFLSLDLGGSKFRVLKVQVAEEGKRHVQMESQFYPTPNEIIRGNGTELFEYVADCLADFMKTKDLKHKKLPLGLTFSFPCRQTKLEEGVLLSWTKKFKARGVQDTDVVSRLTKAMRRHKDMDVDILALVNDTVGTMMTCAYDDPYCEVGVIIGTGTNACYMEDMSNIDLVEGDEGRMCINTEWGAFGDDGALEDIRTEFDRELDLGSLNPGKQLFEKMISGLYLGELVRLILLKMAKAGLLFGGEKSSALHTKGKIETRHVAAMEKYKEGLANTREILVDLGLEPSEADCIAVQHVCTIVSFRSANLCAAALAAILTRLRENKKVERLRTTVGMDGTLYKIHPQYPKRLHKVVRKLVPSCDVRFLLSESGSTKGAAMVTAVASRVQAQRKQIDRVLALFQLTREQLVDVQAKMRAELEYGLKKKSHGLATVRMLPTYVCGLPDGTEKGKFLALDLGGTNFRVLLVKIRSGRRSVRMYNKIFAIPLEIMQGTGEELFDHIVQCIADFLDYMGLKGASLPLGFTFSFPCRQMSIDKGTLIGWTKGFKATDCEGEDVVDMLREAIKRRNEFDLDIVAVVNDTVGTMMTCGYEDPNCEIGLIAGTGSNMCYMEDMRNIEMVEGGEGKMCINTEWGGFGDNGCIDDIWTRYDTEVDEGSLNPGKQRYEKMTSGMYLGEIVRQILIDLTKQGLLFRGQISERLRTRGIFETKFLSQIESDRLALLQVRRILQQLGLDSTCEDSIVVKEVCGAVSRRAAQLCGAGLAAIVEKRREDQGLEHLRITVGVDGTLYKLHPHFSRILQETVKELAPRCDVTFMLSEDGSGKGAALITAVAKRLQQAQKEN
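Assay system: in-house recombinant HK5 (HKDC1) enzyme. Input: HKDC1 at 5 µg/mL. Medium: Tris pH 8.0 buffer with MgCl2, Tween-20, BSA, BME. Dosing: single 20 µM dose. Schedule: 90 min reaction incubation at room temperature, dark. Signal: resazurin-to-resorufin fluorescence via G6PDH and diaphorase coupling, 525/613 nm. Controls: DMSO-enzyme wells negative, buffer-substituted wells positive.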
HSF1 inh = HSF1 inhibition; NIH3T3-HGL HSE-luciferase, MG132-induced, luminescence 8 h; hits give low values; activity change, negative = inhibition, % at 7.5 µM (by protocol); 300,000 compounds, 0.77% hits; AID 2098;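 active means more than half of replicate wells show activity change below -50%, luminescence cut by over half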;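 further: luciferase reports HSF-1 transcriptional activity via heat shock element; 0% = median of DMSO wells and -100% = zero luminescence signal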
Hsp70 activator = Hsp70 transcriptional activation, primary screen; HeLa Hsp70 promoter luciferase reporter, luminescence; scaled: vehicle 0, proteasome-inhibitor control 100%; activation, % at 10 µM; 200,000 compounds, 0.04% hits; AID 1203;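 active means activation above the mean across all tested compounds plus 3 SD, cutoff set per campaign, cut at about 5.5% in these data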;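 further: 100% = MG132 at 30 µM as the positive control and 0% = DMSO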
HSP90 refold inh = inhibitors of HSP90 luciferase refolding in rabbit reticulocyte lysate | AID 1789 | 290,000 compounds, 0.91% hits | inhibition, % at 5.6 µM | luciferase refolding luminescence, 3 h;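 active means inhibition above the screen-wide mean plus 3 SD, computed separately per campaign, cut at about 16% in these data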;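 further: 0% = DMSO wells and 100% = 60 µM geldanamycin wells; inhibitors lower the luminescence because luciferase stays unfolded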
Numbers without * were called inactive; ? = inconclusive; nt = not tested or not shown.

SMILES	HSF1 activator	Tb hexokinase	HKDC1 inhibitor	HSF1 inh	Hsp70 activator	HSP90 refold inh
c1ccc(Nc2c(-c3ccco3)nc3ccccn23)cc1	80.5*	18.1	-11.0	43.8	-0.2	-7.9
CC(C)c1cc2c(c(O)c1O)[C@@]13CCCC(C)(C)C1CC2OC3=O (some centres not stated)	65.5*	nt	9.2	53.4	nt	2.4
O=C(O)c1cccc(S(=O)(=O)Nc2ccc3c(c2)CCC3)c1	-7.9	nt	-2.7	-4.1	nt	-0.6
N#Cc1ccccc1Sc1ccccc1C(=O)OCc1nnc(-c2ccccc2)o1	-1.6	58.1*	-0.4	-0.5	0.0	3.2
COC(=O)[C@@H](Cc1ccccc1)NC(=O)Cn1cnc2c(SC)nc(N)nc21	nt	nt	-0.8	nt	nt	nt
O=C(c1ccco1)N(Cc1cc2ccccc2[nH]c1=O)C1CCCCC1	-84.6	-0.1	-3.2	-81.8*	0.0	2.7
CC(C)NC(=NCc1ccc(Cl)cc1Cl)Nc1ccccc1	1.2	nt	-8.5	-3.1	nt	2.1
Cc1c(C(=O)N2CCN(CC(=O)Nc3ccccc3Cl)CC2)oc2ccc(Br)cc12	nt	nt	1.4	nt	nt	nt
COc1ccc(C(=O)OCC(=O)Nc2c(C)n(C)n(-c3ccccc3)c2=O)cc1OC	nt	nt	-7.2	nt	nt	nt
O=C(/C=C/c1ccc(Cl)cc1)NCc1cccs1	-4.6	35.6	-2.7	-13.2	0.3	-0.7
CC(O)CNCCCOc1ccc(Cl)cc1C(C)(C)C (configuration not stated)	-72.8	-8.1	-7.6	-65.7*	-0.2	-0.6
COc1ccc(C(=O)Oc2ccc[nH]c2=O)cc1	12.4	-9.2	-0.2	6.0	nt	2.2
CC(C)(C)NC(=O)C(c1ccncc1)N(Cc1ccco1)C(=O)c1ccc(-c2ccccc2)[nH]1 (configuration not stated)	137.9*	-13.2	3.6	101.9	0.3	-1.5
O=C(CSc1ccc([N+](=O)[O-])cc1)NNC(=O)c1ccccc1F	10.1	nt	-0.1	3.5	nt	0.2
COCCN(CC(=O)NC1CCCCC1)C(=O)/C=C/C(=O)c1ccc(OC)cc1O	-85.3	-7.7	-3.6	-83.5*	0.1	-1.9
O=C(N/N=C/C=C/c1ccccc1)c1cccs1	?	-71.8	-9.6	17.2	0.2	-1.1
COc1cc(/C=N/NC(=O)c2cccc([N+](=O)[O-])c2)ccc1OCc1ccc(C)cc1	68.4*	-0.8	-4.2	46.3	0.3	-0.9
CCc1nn2c(N3CCOCC3)cc(C)nc2c1-c1ccccc1	10.2	nt	0.1	1.0	nt	4.1
CN(C)c1ccc(N=c2sc3ccccc3n2C)cc1	109.5*	-11.7	4.3	70.5	0.0	-7.5
COc1cccc(C(=O)COC(=O)C(C)N2C(=O)C3C4C=CC(C4)C3C2=O)c1 (configuration not stated)	57.2*	1.5	-7.2	16.7	-0.1	3.1
N#CCc1c(C#N)c(N)nc(N2CCN(S(=O)(=O)c3ccccc3F)CC2)c1C#N	172.9*	nt	-1.7	132.8	nt	1.3
Cc1cccc(C)c1NC(=O)N1C(C(=O)O)CSC1C(=O)O (configuration not stated)	-90.0	2.3	-3.0	-87.7*	0.2	4.9
CC(C)N(Cc1nc(COc2ccccc2)no1)Cc1nccn1C	0.3	-13.1	0.6	-2.1	0.0	-1.9
COc1ccccc1C(=O)NCCC(=O)NNC(=O)Cn1ccc(C(F)(F)F)n1	-81.9	nt	-3.4	-77.3*	nt	nt
COC(=O)[C@H]1[C@H](c2ccccc2)[C@H](C(=O)OC)O[C@H]1c1ccccc1	0.7	nt	-3.5	3.3	nt	nt
SMILES	HSF1 activator	Tb hexokinase	HKDC1 inhibitor	HSF1 inh	Hsp70 activator	HSP90 refold inh
O=S(=O)(Nc1ccncc1)c1ccc(Cl)cc1	-77.4	-10.9	-11.7	-71.4*	-0.1	-1.6
Cc1ccc(N(C)C(=O)CN(C)S(=O)(=O)c2ccc3c(c2)n(C)c(=O)c(=O)n3C)cc1	-92.7	nt	-2.9	-91.0*	nt	4.9
Cc1ccc(NC(=O)c2ncn(CCCNCC(C)c3ccccc3)n2)cc1C (configuration not stated)	nt	nt	-3.4	nt	nt	nt
CC1(NC(=O)/C=C/c2nc3ccccc3s2)CCS(=O)(=O)C1 (configuration not stated)	nt	nt	-3.1	nt	nt	nt
CCCCNc1cc(NC(C)=O)cc2cc(OC)c(OC)cc12	76.3*	-1.4	20.5	59.2	-0.2	2.1
Cc1nc2c(ccc3nc(NC(=O)Cc4cccc5ccccc45)sc32)s1	-67.5	3.0	-2.5	-56.2*	0.0	1.6
COc1ccc(C)cc1NC(=O)CSc1nnc2ccc(-c3ccncc3)nn12	-2.4	nt	6.2	-3.4	nt	nt
COC(=O)C1=C(C)N(Cc2ccc(OC)cc2)C(=O)C1	-1.1	2.0	-11.8	2.0	-0.3	-0.4
CCCNc1c(NC(=O)c2cccs2)c(=O)oc2ccccc12	10.7	nt	-0.5	-6.6	nt	-2.6
CCCc1cc(=O)oc2cc(OCC(=O)N3C[C@H]4C[C@@H](C3)c3cccc(=O)n3C4)c(Cl)cc12	56.6*	nt	14.5	36.0	nt	-6.3
O=C(/C=C/Nc1ccccc1)c1ccccc1	87.7*	-16.9	3.0	45.5	-0.4	-1.2
O=C(C[n+]1cccc(C(=O)Nc2ccccc2)c1)c1ccc([N+](=O)[O-])cc1	131.8*	nt	-0.7	59.8	nt	4.3
CCOC(=O)CCNC(=O)N1CCCC(C(=O)c2cccc(Cl)c2)C1 (configuration not stated)	24.7	-7.4	7.5	0.5	0.0	-2.8
O=S(=O)(Nc1ccncc1)c1ccccc1	-4.7	4.5	-3.5	-1.6	-0.2	2.6
CC(=O)[C@]1(O)Cc2c(O)c3c(c(O)c2[C@@H](O[C@H]2C[C@H](N)[C@H](O)[C@H](C)O2)C1)C(=O)c1ccccc1C3=O	-79.3	nt	8.5	-79.0*	nt	nt
COc1ccc(NC(=O)CN(C)S(=O)(=O)c2ccc3c(c2)c(=O)n(C)c(=O)n3C)cc1	-8.3	nt	-5.6	3.0	nt	-2.9
COc1ccc(O)c(C(=O)c2cnn(-c3ccccc3)c2)c1	44.3	nt	-3.7	18.1	nt	-1.9
COc1cc(Cl)cc(/C=C/c2ccc3ccccc3n2)c1OC(C)=O	183.3*	-3.9	0.5	158.4	-0.2	-4.1
CC(=O)N/C(=N\c1nc(C)cc(C)n1)Nc1ccc2ccccc2c1	-55.6	nt	8.1	-50.7*	nt	12.9
CC1=Nc2ccccc2/C1=C\c1nc(-c2ccccc2)oc1O	-11.9	-16.1	4.8	0.7	-0.2	-1.7
CN(c1ccccc1)c1ccc(/C=C(\CCC(=O)O)c2nc3ccccc3s2)cc1[N+](=O)[O-]	56.7*	21.6	19.6	16.2	-0.2	-1.5
CCOC(=O)C1=C(C)N(CCC(=O)O)C(=O)NC1c1ccccc1Cl (configuration not stated)	-82.2	nt	0.8	-77.0*	nt	nt
Cc1ccc2c(Cl)c(C(=O)NCC3CCCO3)sc2c1 (configuration not stated)	54.1*	-4.1	-1.6	28.7	0.3	1.2
CCOc1ccc(C)cc1S(=O)(=O)NC1CCCCC1	61.1*	-1.1	-4.9	21.7	-0.1	-2.1
CCn1c(CN2CCN(c3ccc(Cl)cc3)CC2)nc2ccccc21	nt	6.2	-0.5	nt	-0.3	3.5

Assay outcomes as filed in PubChem.
